Experimental data reported in publication PMC4539048 (Science translational medicine, 2015).

How the values were obtained:
pig DHODH = pig DHODH (Sus scrofa, UniProt F1S3B0); experiment: DHODH inhibition, DCIP spectrophotometric assay; type: biochemical
P. falciparum 3D7 = experiment: Blood-stage phenotype and development by microscopy; type: cell-based; details: 10xEC50, 48 h
Procedure, shortened: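 Giemsa-stained smears were scored by microscopy, at least 200 cells per condition, for stage arrest and morphology. Standard antimalarials served as controls.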

[1] = test system: P. falciparum gametocytes stages IV–V; experiment: Gametocyte assay stages IV–V; type: cell-based
P. falciparum gametes = experiment: Dual gamete formation assay; type: cell-based
[2] = test system: P. falciparum stage V oocyst; experiment: Oocyst formation in mosquitoes
[3] = Plasma protein binding, mouse; type: in vitro ADME
[4] = Plasma protein binding, dog; type: in vitro ADME
[5] = Plasma protein binding, rat; type: in vitro ADME
[6] = Stability in hepatic microsomes and cryopreserved hepatocytes; type: in vitro ADME; details: across species
[7] = test system: G6PD-deficient human red blood cells; type: in vivo, NOD-SCID mice; details: blood type A- G6PD-deficient human red blood cells
P. berghei DHODH = details: cited from earlier work
[8] = test system: Salmonella typhimurium-E. coli; experiment: 5-strain bacterial reverse mutation assay

pig DHODH, sequence (F1S3B0 1-395): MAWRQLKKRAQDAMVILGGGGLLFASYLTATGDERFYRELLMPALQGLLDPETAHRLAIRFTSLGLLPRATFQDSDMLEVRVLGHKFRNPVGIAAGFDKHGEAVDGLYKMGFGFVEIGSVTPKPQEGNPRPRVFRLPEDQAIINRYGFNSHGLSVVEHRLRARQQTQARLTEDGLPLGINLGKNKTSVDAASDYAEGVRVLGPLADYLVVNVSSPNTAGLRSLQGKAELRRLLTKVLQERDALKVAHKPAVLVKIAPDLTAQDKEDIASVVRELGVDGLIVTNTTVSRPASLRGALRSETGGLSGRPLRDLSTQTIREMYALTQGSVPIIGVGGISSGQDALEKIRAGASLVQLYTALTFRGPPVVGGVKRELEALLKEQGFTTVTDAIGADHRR

With `Cc1cc(Nc2ccc(S(F)(F)(F)(F)F)cc2)n2nc(C(C)(F)F)nc2n1` [DSM265, 2-(1,1-difluoroethyl)-5-methyl-[N-[4-(pentafluorosulfanyl)phenyl]1,2,4]triazolo[1,5-a]pyrimidin-7-amine] the IC50 (pig DHODH) was greater than 98.7 µM, the “blood-stage phenotype after treatment” value (P. falciparum 3D7) was “arrested parasites in the young trophozoite-stage” and the “EC50, gametocytes stages IV–V” value [1] was “no activity”. The EC50 ([1]; Plasmodium falciparum, read-out: EC50, gametocytes stages IV–V) was greater than 16 µg/mL, the “EC50, dual gamete formation assay” value (P. falciparum gametes) was “inactive” and the inhibition at 1 µg/mL ([2]; Plasmodium falciparum, read-out: inhibition of oocyst formation) was 38%. The “inhibition of oocyst formation at unbound concentration” value ([2]; at 0.001 μg/mL unbound (human plasma fraction unbound)) was 38% at 0.001, the fraction unbound [3] was 0.003 and the fraction unbound [4] was 0.006. For the same molecule, the fraction unbound [5] was 0.023, the “degradation in hepatic microsomes and cryopreserved hepatocytes” value [6] was “minimal degradation” and the hemolytic toxicity [7] was “not hemolytic”. The “activity against P. berghei DHODH” value (P. berghei DHODH) was “poor activity” and the “mutagenic activity (Ames test)” value [8] was “non-mutagenic”.
